Data set [1] concerns Hepatitis C virus. Kind of data set: Antiviral activity against HCV J6/JFH/JC1 infected in human Huh7.5 cells incubated for 72 hrs by In-Cell Western assay. Type of data set: functional, organism-based, Hepacivirus hominis. The settings on record: J6/JFH/JC1, Huh7.5, 72 h. The method in brief:
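Huh7.5 cells infected with HCVcc (MOI 0.1) and treated with compound at the same time for 72 h. Cells fixed with PFA, permeabilized, then stained for HCV Core and GAPDH with IR-dye secondaries. Core signal normalized to GAPDH. Eight-step 1:5 dilutions in triplicate; EC50 by Reed & Muench; mean of three experiments.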

Data set [2] deals with Hepatitis C virus. The data set is described as follows: Antiviral activity against HCV GS4.3 infected in human Huh7.5 cells assessed as reduction in viral NS3 protein levels at 0.2 to 5 uM incubated for 72 hrs by Western blot assay. It is filed as functional, organism-based. To be noted: Hepacivirus hominis. (Immunoblotting shows a protein as a band on a membrane.)
In data set [3] the test system is Hepatitis C virus. Kind of data set: Antiviral activity against HCV GS4.3 infected in human Huh7.5 cells assessed as […] at 0.008 to 1 uM simultaneously treated with viral infection and measured after 72 hrs by Western blot assay. It is filed as functional, organism-based. To be noted: Hepacivirus hominis.
For data set [4], the system named is Hepatitis C virus. Kind of data set: Induction of HCV GS4.3 viral particles inactivation infected in human Huh7.5 cells assessed as reduction in viral protein levels at 1 uM pre-incubated with virus for 2 hrs before viral infection and measured after 72 hrs by Western blot assay. It is filed as functional, organism-based. The settings on record: Hepacivirus hominis. Summed up:
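Huh7.5 cells inoculated with HCV stock pre-treated 2 h with 1.0 μM compound, then diluted 20-fold (final 0.05 μM). Control stocks were treated with 0.05 μM or 1.0 μM. Intracellular proteins were extracted and analysed by western blot at 72 h, with HCV Core/actin ratio normalized to control.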

In data set [5] the test system is Hepatitis C virus. Kind of data set: Antiviral activity against HCV with wild type glycoprotein E1 infected in human Huh7.5 cells assessed as reduction in viral RNA levels incubated for 72 hrs by qRT-PCR analysis. Type of data set: functional, organism-based, Hepacivirus hominis. To be noted: Huh7.5, 72 h. Summed up: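 Huh7.5 cells seeded 24 h, then infected with wild-type (or mutant) HCV with compound added at the same time. Incubated 72 h. Intracellular HCV RNA measured by qRT-PCR, 2^-ΔCt method, normalized to GAPDH. Eight-step 1:5 serial dilutions in triplicate; EC50 by Reed & Muench; three independent experiments.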

For a further data set, the system named is Influenza A virus. The data set is described as follows: Antiviral activity against influenza A virus H3N2/95-359 infected in MDCK cells assessed as reduction in virus-induced cytopathic effect incubated for 48 hrs by Reed-Muench method. Type of data set: functional, organism-based. The settings on record: H3N2/95-359, MDCK. On the technique in general: Protection from cytopathic effect is a common read-out in antiviral testing.

A short description of data set [6]: Cytotoxicity in MDCK cells assessed as reduction in cell viability. Type of data set: cell-based, Canis lupus familiaris. To be noted: dog.
The nature of data set [7]: Selectivity index, ratio of CC50 for cytotoxicity in African green monkey Vero E6 cells to EC50 for Antiviral activity against Zika virus infected in Vero E6 cells. It is filed as toxicity, cell-based, Vero C1008. The settings on record: read-out: Ratio CC50/EC50.
Data set [8] has as its system Hepatitis C virus. Kind of data set: Antiviral activity against HCV expressing NS3 A156T mutant by qRT-PCR analysis based by Reed-Muench method. Type of data set: functional, organism-based, Hepacivirus hominis. The method in brief:
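Huh7.5 cells seeded at 3×10^4/cm², infected 24 h later with wild-type or mutant HCV stock while compound or solvent was added at the same time. Intracellular HCV RNA measured by qRT-PCR at 72 h, normalised to GAPDH, 2^-ΔCT method. EC50 by Reed & Muench from eight-step 1:5 serial dilutions, triplicate wells.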
A general note: Real-time PCR tracks product formation cycle by cycle.

Data set [9] deals with Hepatitis C virus. Kind of data set: Synergistic antiviral activity against HCV infected in human Huh7.5 cells assessed as reduction in HCV core protein level by measuring (q) value at 0.1 uM in presence of 0.016 nM daclatasvir incubated for 72 hrs by Western blot assay based Webb method relative to control. It is filed as functional, Hepacivirus hominis. The method in brief:
(§1)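 Huh7.5 cells in 6-well plates were infected with HCV in the presence of 0.1 μM test compound combined with simeprevir 0.025 μM, sofosbuvir 0.1 μM or daclatasvir 0.016 nM. Western blot at 72 h gave HCV core protein relative to actin, normalized to control. q calculated by Webb's method (q<1 antagonism, =1 addition, >1 synergy); over 3 independent experiments.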

The subject of data set [10] is Hepatitis C virus. The data set is described as follows: Synergistic antiviral activity against HCV infected in human Huh7.5 cells assessed as reduction in HCV core protein level by measuring (q) value at 0.1 uM in presence of 0.1 uM sofosbuvir incubated for 72 hrs by Western blot assay based Webb method relative to control. Type of data set: functional, Hepacivirus hominis. The method in brief:
as §1

Data set [11] is described as follows: Toxicity in Kunming mouse assessed as effect on […] level at 250 to 1000 mg/kg dosed via single oral gavage and measured on day 7 post treatment. Type of data set: organism-based. The settings on record: in vivo. Summed up: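 Kunming mice, 4 groups of n = 6 (3 male, 3 female). Fasted from 12 h before to 1 h after dosing. Single oral gavage of 250, 500 or 1000 mg/kg suspended in 0.5% CMC-Na, or vehicle alone. Followed for 7 days: survival, body weight before and at day 7. Day-7 blood taken for AST, ALT, urea nitrogen and creatinine.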

A short description of data set [12]: Half life in Sprague-Dawley rat at 5 mg/kg, iv measured after 0.08 to 72 hrs post dose by LC-MS/MS analysis. It is filed as ADME, organism-based. To be noted: in vivo. The method in brief:
(§2)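 Single dose to fasted (12 h) animals: oral gavage 15 mg/kg as suspension in 0.5% CMC-Na, or iv 5 mg/kg dissolved in citric acid buffer pH 5.0 with 2.5% DMSO. Jugular vein blood on heparin at 0.08 (iv only) to 72 h. Plasma assayed by LC-MS/MS; parameters from noncompartmental analysis.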

The nature of data set [13]: Cmax in Sprague-Dawley rat at 5 mg/kg, iv measured after 0.08 to 72 hrs post dose by LC-MS/MS analysis. Type of data set: ADME, organism-based. Details: dose 5 mg/kg, route intravenous. The settings on record: in vivo. The method in brief:
as §2

The nature of data set [14]: AUC (0 to 72 hrs) in Sprague-Dawley rat at 5 mg/kg, iv measured after 0.08 to 72 hrs post dose by LC-MS/MS analysis. The settings on record: in vivo. Also on record: time < 72 hr, dose 5 mg/kg, route intravenous. Type of data set: ADME, organism-based. Summed up: as §2
Data set [15] in a line: Drug level in Sprague-Dawley rat at 5 mg/kg, iv measured after 24 hrs post dose by LC-MS/MS analysis. The settings on record: in vivo, read-out: Drug uptake. It is filed as ADME, organism-based. The method in brief: as §2
Data set [16] is described as follows: AUC (0 to 72 hrs) in Sprague-Dawley rat at 15 mg/kg, po measured after 0.08 to 72 hrs post dose by LC-MS/MS analysis. Type of data set: ADME, organism-based. Details: dose 15 mg/kg, time < 72 hr, route oral. The settings on record: in vivo. The method in brief: as §2
The nature of data set [17]: Clearance in Sprague-Dawley rat at 15 mg/kg, po measured after 0.08 to 72 hrs post dose by LC-MS/MS analysis. It is filed as ADME, organism-based. To be noted: in vivo. Summed up: as §2
A short description of data set [18]: Half life in beagle dog at 5 mg/kg, iv measured after 0.08 to 72 hrs post dose by LC-MS/MS analysis. Type of data set: ADME, organism-based, Canis lupus familiaris. The settings on record: in vivo.
Data set [19] can be described thus: Clearance in beagle dog at 5 mg/kg, iv measured after 0.08 to 72 hrs post dose by LC-MS/MS analysis. Type of data set: ADME, organism-based, Canis lupus familiaris. To be noted: in vivo. The method in brief: as §2
Data set [20] is described as follows: AUC (0 to 72 hrs) in beagle dog at 15 mg/kg, po measured after 0.08 to 72 hrs post dose by LC-MS/MS analysis. It is filed as ADME, organism-based, Canis lupus familiaris. Details: time < 72 hr, dose 15 mg/kg, route oral. To be noted: in vivo. Summed up:
as §2

Data set [21] is described as follows: Apparent Volume of distribution in beagle dog at 15 mg/kg, po measured after 0.08 to 72 hrs post dose by LC-MS/MS analysis. Type of data set: ADME, organism-based, Canis lupus familiaris. The settings on record: in vivo. The method in brief:
as §2

Activity calls are given as the source filed them.

The term EC50 denotes the midpoint of the concentration-response curve. By CC50 is commonly meant the concentration that lowers cell viability or growth by half. The term half-life denotes the time needed for the level to fall by half in the phase considered. What is called Cmax is the maximum level reached in the sampled fluid or tissue. One may read the AUC(0-t) as exposure summed from dosing to a finite time, without extrapolation to infinity. Usually CL/F stands for the apparent clearance, not corrected for the fraction that reaches the circulation. For orientation: clearance means the volume of plasma or blood freed of the substance per unit of time.

`CN(C)CCN(C)c1ccc(C#N)c(CN2CCN(c3ccc(Cl)cc3)CC2)c1`: the EC50 is 0.083 to 0.125 µM in the data set with Hepatitis C virus [1], 0.006 µM in the data set with Hepatitis C virus [5], more than 2.47 µM in the data set with Influenza A virus and 0.0019 µM in the data set with Hepatitis C virus [8]. The result in the data set on Hepatitis C virus [2] and in the data set with Hepatitis C virus [4] was inactive. For the same compound, the outcome in the data set on Hepatitis C virus [3] was Active. Besides, the CC50 in [6] stood at 4.28 µM. Further, the selectivity ratio in data set [7] is 3. The values for the Ratio in the data set with Hepatitis C virus [9] and with Hepatitis C virus [10] were 1.27 and 1.08, respectively. Moreover, the Activity result in data set [11] is listed as “Non-Toxic”. The half-life in data set [12] is 14.3 h; in data set [18], 7.28 h. This compound came in with a Cmax in [13] of 0.617 µg/mL. For the same compound, the area under the curve AUC(0-t) at 72 h in data set [14] came to 5.42 µg·h/mL; in [16], 9.59 µg·h/mL; in [20] it was 1.28 µg·h/mL. In [15], the concentration at 24 h was 0.077 µg/mL. Further, the CL/F in [17] was 2.25 L/h/kg. Also, the clearance in data set [19] is 4.75 L/h/kg. In addition, the Vz in [21] came out at 238.11697 L/kg.
